For ten molecules, IC50, Activity and Drug uptake results are on record in ChEMBL document CHEMBL6071208, “Promoting Apoptosis in MCF-7 Cells via ROS Generation by Quinolino-triazoles Derived from One-Pot Telescopic Synthesis” (ACS Med Chem Lett, 2024).

Active and inactive are the calls of the source. The rule behind the calls is not given here.

For data set [1], the system named is MCF7. The data set can be described thus: Cytotoxicity against human MCF7 cells assessed inhibition of cell proliferation measured for 24 hrs by MTT assay. The format is functional, cell-based. The note with it: MCF7, 24 h. Put shortly:
(§1)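 MTT read-out of proliferation after 24 h exposure; MCF-7 breast cancer cells alongside noncancerous human embryonic kidney HEK-293 cells. IC50 in μM taken as the average ± SD of three individual experiments.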
For orientation: Formazan colour is commonly taken as a measure of viable cells.

The next data set deals with HEK293. The data set can be described thus: Cytotoxicity against HEK293 cells assessed inhibition of cell proliferation measured after 24 hrs by MTT assay. The format is toxicity, cell-based. Conditions: human, hek293, 24 h. Put shortly: as §1
Data set [2] deals with MCF7. The data set can be described thus: Induction of intracellular ROS generation in human MCF7 cells at 12 uM incubated for 24 hrs by DCFDA staining based fluorescence microscopic analysis. The format is functional, cell-based. A digest of the protocol:
(§2)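 DCFDA-loaded MCF-7 cells imaged by fluorescence microscopy at 20× for qualitative ROS signal. Cisplatin serves as standard. Images represent three experiments. Scale bar 150 μm.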

In data set [3] the test system is MCF7. The data set can be described thus: Induction of ROS production in human MCF7 cells assessed as increase in ROS level at 12 uM incubated for 24 hrs by DCFH-DA staining based flow cytometry analysis. It counts as functional, cell-based. A digest of the protocol:
(§3)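 Intracellular ROS measured with the H2DCFDA probe. Esterase-deacetylated dye is oxidised to fluorescent DCF (ex 498/em 522 nm). Flow cytometry gave the percentage of ROS-positive MCF-7 cells against untreated control, with cisplatin (5 μM) as positive control. Mean ± SD of three independent investigations.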

Data set [4] relates to Mitochondrial membrane. The data set can be described thus: Induction of mitochondrial membrane potential loss in human MCF7 cells assessed as increase in fluorescence intensity at 12 uM measured for 24 hrs by rhodamine-123 dye based flow cytometry analysis. Put shortly:
(§4)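 MCF-7 cells stained with rhodamine-123. Flow cytometry gave the percentage of cells with mitochondrial membrane potential loss against the untreated basal control. Mean ± SD of three independent investigations.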
(In general: In flow cytometry, cells or beads pass a laser one at a time.)

Data set [5] has as its system Mitochondrial membrane. Put plainly: Induction of mitochondrial membrane potential loss in human MCF7 cells assessed as increase in fluorescence intensity at 12 uM measured for 24 hrs by rhodamine-123 dye based flow cytometry analysis (reference value: 8%). Put shortly: as §4
In data set [6] the test system is MCF7. Put plainly: Induction of apoptosis in human MCF7 cells assessed as increase in Bax mRNA expression at 12 uM measured for 24 hrs bt RT-PCR analysis. The format is functional, cell-based. Put shortly:
(§5)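 mRNA levels of Bax, Bad (pro-apoptotic) and Bcl-2 (anti-apoptotic) measured in treated MCF-7 cells relative to untreated control. Mean ± SD of three independent studies.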

Data set [7] has as its system MCF7. The data set can be described thus: Induction of apoptosis in human MCF7 cells assessed as increase in Bad mRNA expression at 12 uM measured for 24 hrs bt RT-PCR analysis. It counts as functional, cell-based. Put shortly: as §5
Data set [8] deals with MCF7. The data set can be described thus: Induction of apoptosis in human MCF7 cells assessed as decrease in Bcl-2 mRNA expression at 12 uM measured for 24 hrs bt RT-PCR analysis. The format is functional, cell-based. Put shortly: as §5
For data set [9], the system named is MCF7. Put plainly: Induction of DNA fragmentation in human MCF7 cells assessed as increase in condensed nuclei at 12 uM measured for 24 hrs by DAPI staining based fluorescence microscopic analysis. It counts as functional, cell-based. Put shortly:
(§6)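 MCF-7 nuclei stained with DAPI after exposure, with cisplatin (5 μM) as reference. Fluorescence microscopy scored condensed and fragmented nuclei. Images represent three individual experiments. Scale bar 150 μm.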

In data set [10] the test system is MCF7. The data set can be described thus: Induction of DNA fragmentation in human MCF7 cells assessed as increase in fragmented nuclei at 12 uM measured for 24 hrs by DAPI staining based fluorescence microscopic analysis. It counts as functional, cell-based. A digest of the protocol: as §6
A short description of data set [11]: Drug localization in human MCF7 cells at 12 uM incubated for 24 hrs by DAPI staining based confocal fluorescence microscopic analysis. It counts as ADME, cell-based. Conditions: mcf7, 24 h.
Data set [12] deals with MCF7. Put plainly: Induction of apoptosis in human MCF7 cells assessed as increase in number of necrotic cells at 12 uM incubated for 24 hrs by acridine orange/EtBr staining based fluorescence microscopic analysis.
Data set [13] concerns MCF7. The data set can be described thus: Induction of apoptosis in human MCF7 cells assessed as increase in number of late apoptotic cells at 12 uM incubated for 24 hrs by acridine orange/EtBr staining based fluorescence microscopic analysis.
Data set [14] relates to MCF7. The data set can be described thus: Induction of intracellular ROS generation in human MCF7 cells at 10 uM incubated for 24 hrs by DCFDA staining based fluorescence microscopic analysis. It counts as functional, cell-based. Put shortly:
as §2

Data set [15] has as its system MCF7. The data set can be described thus: Induction of ROS production in human MCF7 cells assessed as increase in ROS level at 10 uM incubated for 24 hrs by DCFH-DA staining based flow cytometry analysis. It counts as functional, cell-based. Put shortly:
as §3

Data set [16] relates to MCF7. The data set can be described thus: Induction of apoptosis in human MCF7 cells assessed as increase in early apoptotic cells at 10 uM incubated for 24 hrs by acridine orange/EtBr staining based fluorescence microscopic analysis. The format is functional, cell-based. Put shortly: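 Acridine orange/ethidium bromide dual staining of MCF-7 cells, with cisplatin (5 μM) as reference. Fluorescence microscopy classified cells as live (green nuclei), early apoptotic, late apoptotic or necrotic (orange-red nuclei). Images represent three independent experiments.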

For data set [17], the system named is Mitochondrial membrane. Put plainly: Induction of mitochondrial membrane potential loss in human MCF7 cells assessed as increase in fluorescence intensity at 10 uM measured for 24 hrs by rhodamine-123 dye based flow cytometry analysis. Put shortly:
as §4

The subject of data set [18] is Mitochondrial membrane. Put plainly: Induction of mitochondrial membrane potential loss in human MCF7 cells assessed as increase in fluorescence intensity at 10 uM measured for 24 hrs by rhodamine-123 dye based flow cytometry analysis (reference value: 8%). Put shortly: as §4
The test system of data set [19] is MCF7. Put plainly: Induction of apoptosis in human MCF7 cells assessed as increase in Bax mRNA expression at 10 uM measured for 24 hrs bt RT-PCR analysis. It counts as functional, cell-based. Put shortly:
as §5

The test system of data set [20] is MCF7. The data set can be described thus: Induction of apoptosis in human MCF7 cells assessed as increase in Bad mRNA expression at 10 uM measured for 24 hrs bt RT-PCR analysis. The format is functional, cell-based. Put shortly: as §5
The test system of data set [21] is MCF7. The data set can be described thus: Induction of apoptosis in human MCF7 cells assessed as decrease in Bcl-2 mRNA expression at 10 uM measured for 24 hrs bt RT-PCR analysis. It counts as functional, cell-based. A digest of the protocol:
as §5

The subject of data set [22] is MCF7. The data set can be described thus: Induction of DNA fragmentation in human MCF7 cells assessed as increase in condensed nuclei at 10 uM measured for 24 hrs by DAPI staining based fluorescence microscopic analysis. The format is functional, cell-based. A digest of the protocol:
as §6

For data set [23], the system named is MCF7. Put plainly: Induction of DNA fragmentation in human MCF7 cells assessed as increase in fragmented nuclei at 10 uM measured for 24 hrs by DAPI staining based fluorescence microscopic analysis. The format is functional, cell-based. Put shortly:
as §6

A short description of data set [24]: Drug localization in cytoplasm of human MCF7 cells assessed as increase in red fluorescence at 10 uM incubated for 24 hrs by DAPI staining based confocal fluorescence microscopic analysis. The format is ADME, subcellular. The note with it: mcf7, 24 h.
Data set [25] is described as follows: Drug localization in nucleus of human MCF7 cells assessed as increase in red fluorescence at 10 uM incubated for 24 hrs by DAPI staining based confocal fluorescence microscopic analysis. The format is ADME, subcellular. The note with it: mcf7, 24 h.

Broadly, the IC50 is the concentration needed to halve the response being measured. `CCOC(=O)c1n[nH]nc1-c1cc2ccc(C)cc2nc1Oc1ccc(C#N)cc1`: it took 19 µM to reach half-maximal inhibition with MCF7 [1] (IC50).
The same measure, in the same setting: then `CCOC(=O)c1n[nH]nc1-c1cc2cc(C)c(C)cc2nc1Oc1ccc(C#N)cc1`, with 65 µM.
The same measure, in the same setting: for `CCOC(=O)c1n[nH]nc1-c1cc2ccccc2nc1Oc1ccccc1` the value was 90 µM.
Same read-out and setting: for `CCOC(=O)c1n[nH]nc1-c1cc2ccc(C)cc2nc1Oc1ccc(C)cc1` the value was 42.5 µM.
`Cc1ccc(Oc2nc3ccccc3cc2-c2n[nH]nc2C(N)=O)cc1` showed an IC50 in the data set on MCF7 [1] of 62.5 µM. The IC50 values of the last two molecules are within 1.5-fold of each other.
In the data set with MCF7 [1], `NC(=O)c1n[nH]nc1-c1cc2ccccc2nc1Oc1ccc(Br)cc1` showed a half-maximal inhibitory concentration (IC50) of 12 µM. Besides, the results for the Activity entry in the data set on HEK293 and in the data set with Mitochondrial membrane [5] were “Non-Toxic” and 14%, respectively. Also, the outcome with MCF7 [2], in the data set on MCF7 [3], in the data set on Mitochondrial membrane [4], with MCF7 [6], with MCF7 [7] and with MCF7 [8] was Active. For the same molecule, the outcome in the data set on MCF7 [9], with MCF7 [10], in the data set on MCF7 [12] and in the data set on MCF7 [13] was Active. The Drug uptake result in data set [11] was “Not Active”.
`CCOC(=O)c1n[nH]nc1-c1cc2ccccc2nc1Oc1ccc(C)cc1`: in the data set on MCF7 [1], the IC50 is 53 µM.
In the data set with MCF7 [1], `NC(=O)c1n[nH]nc1-c1cc2ccccc2nc1Oc1ccc(I)cc1` returned a 50% inhibitory concentration (IC50) of 17.5 µM.
`N#Cc1ccc(Oc2nc3ccccc3cc2-c2n[nH]nc2C(N)=O)cc1` had an IC50 in the data set on MCF7 [1] of 10 µM. The Activity result in the data set on HEK293 is “Non-Toxic”; in the data set with Mitochondrial membrane [18] it was 23%. Moreover, the result in the data set with MCF7 [14], in the data set with MCF7 [15], with MCF7 [16], with Mitochondrial membrane [17], with MCF7 [19] and in the data set with MCF7 [20] was Active. For the same molecule, the result in the data set with MCF7 [21], in the data set with MCF7 [22] and with MCF7 [23] was Active. Besides, the Drug uptake entry in [24] and in [25] was “Active” each time.
`CCOC(=O)c1n[nH]nc1-c1cc2ccc(C)cc2nc1Oc1ccc(I)cc1` came in with an IC50 in the data set with MCF7 [1] of 20 µM.
